From PubChem
UBC9 SUMO inh = blocks human SUMOylation mediated by UBC9; P63279; HTRF SUMOylation assay, SAE1/SAE2 + UBC9, in vitro; inhibition, % at 35 µM; actives 0.36% (n = 290,000); in the data active means inhibition above about 50%, passing the limit was not always enough
Target sequence (P63279 whole entry, looked up): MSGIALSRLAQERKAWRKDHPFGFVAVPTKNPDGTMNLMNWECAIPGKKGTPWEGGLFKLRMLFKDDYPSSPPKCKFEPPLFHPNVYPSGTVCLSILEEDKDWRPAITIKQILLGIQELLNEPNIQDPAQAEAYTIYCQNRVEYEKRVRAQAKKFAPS
SUMO Mot1 rescue = inhibitors of SUMOylation pathway: yeast Mot1-301 growth rescue. S. cerevisiae Mot1-301 growth rescue, ATP luminescence, 38.5C; percent above DMSO median, 100 means doubled. growth rescue, % at 18.8 µM. actives 1% (n = 320,000);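 active means every valid replicate shows activation above 250% relative to neutral control wells; inactive means the rest, any valid replicate at or below 250%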
DNA FID counter = displaces DNA intercalator in HCV helicase counter-screen; actives 0.17% (n = 290,000); DNA fluorescent intercalator displacement, fluorescence; inhibition, % at 7.9 µM; in the data active means inhibition above about 37%;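 further: higher means more ethidium bromide displaced from hairpin DNA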
NALP1 inh = NALP1 inhibition | S. cerevisiae NALP1/ASC/caspase-1 growth, X-gal OD620, 72 h | inhibition, % at 10 µM | actives 0.61% (n = 280,000); in the data active means inhibition mostly above about 24%, no sharp cut-off; inactive means mostly below about 32%
VIM-2 inh = inhibitors of Pseudomonas aeruginosa VIM-2 metallo-beta-lactamase; actives 0.89% (n = 290,000); AID 1527; purified VIM-2, nitrocefin hydrolysis, epi-absorbance fluorescence; inhibition, % at 5.6 µM;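 active means inhibition above the mean of all tested compounds plus 3 SD, cutoff set per screening run, cut at about 7.5% in these data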;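 further: red hydrolysis product quenches plate fluorescence so inhibitors raise well fluorescence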
IMP-1 inhibitor = inhibitors of Pseudomonas aeruginosa IMP-1 metallo-beta-lactamase; purified IMP-1, nitrocefin hydrolysis, epi-absorbance fluorescence; inhibition, % at 5.6 µM; actives 0.45% (n = 290,000); AID 1556;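 active means inhibition above the mean plus 3 SD of all compounds in the same screening run, cut at about 4.5% in these data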
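Assay system: purified IMP-1; Quantity: IMP-1 0.2 nM before substrate addition; Medium: HEPES buffer pH 7.1 with ZnSO4 and Brij 35; Incubation: 15 min enzyme–compound preincubation, then 25 min nitrocefin reaction, 25 °C; Signal: fluorescence quenching readout, ex 480/em 530 nm; Controls: DMSO with and without IMP-1; Repeats: singlicate testing.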
Hits are given with their value; – = inactive; · = not tested or not shown. This is a sample that favours compounds with a hit; in the whole collection about 2.9% have one here.

SMILES	UBC9 SUMO inh	SUMO Mot1 rescue	DNA FID counter	NALP1 inh	VIM-2 inh	IMP-1 inhibitor
O=C(CSc1nnc(-c2ccc3c(c2)OCO3)n1-c1ccccc1)c1ccccc1	–	–	–	–	–	–
COc1ccc(-c2nc(N)c(C#N)c(-c3cccnc3)c2C)cc1	–	–	–	–	–	–
O=CNCc1nc2ccccc2n1CCc1ccccc1	–	–	–	–	–	–
NC(CSS(=O)(=O)O)=NCCC12CC3CC(CC(O)(C3)C1)C2	–	–	–	–	–	5.4
C=CCOC(=O)C1=C(C)Nc2[nH]c(=O)[nH]c(=O)c2C1c1ccccc1 (stereo not drawn)	–	–	–	29	–	–
CC1=CS(=O)(=O)CC1Sc1nc(C)n[nH]1 (stereo not drawn)	–	–	–	–	–	–
COc1ccc(O)c(/C=N/NC(=O)c2cc(=O)[nH]c3ccccc23)c1	–	–	–	45	–	–
CCCCOC(=O)Nc1nnc(CC)s1	–	–	–	43	–	–
Clc1ccc(OCCCN2CCc3ccccc3C2)c(Br)c1	–	–	–	–	–	–
O=C(Nc1cccc(F)c1)c1ccc2c(c1)OCCO2	–	479	–	–	–	–
NS(=O)(=O)c1ccc(O)c(N2C(=O)c3cccc4c(C(=O)c5ccccc5)ccc(c34)C2=O)c1	–	·	–	–	–	–
CCN(C(=O)COC(=O)c1cc([N+](=O)[O-])ccc1N1CCOCC1)C1CCS(=O)(=O)C1 (stereo not drawn)	·	–	·	·	·	·
Cc1nc2ccccc2c2c1C(=O)N(Cc1cccnc1)C2=O	–	–	–	–	11	–
O=c1c2cc(N3CCOCC3)ccc2[nH]c(=S)n1Cc1ccccn1	55	–	–	–	–	–
Cc1nc(SCc2ccccc2C#N)n[nH]1	–	–	–	–	–	4.9
CC1=C(C(=O)OCC2CCCO2)C(c2ccc(F)cc2)NC(=O)N1 (stereo not drawn)	–	–	–	41	–	–
C=CCN(CC=C)C(=O)CN1C(=O)NC(c2ccccc2)(c2ccccc2)C1=O	–	–	–	–	–	–
O=C(COc1coc(CN2CCN(c3ccc(F)cc3)CC2)cc1=O)NC1CCCC1	·	297	·	·	·	·
CC(=O)Nc1cccc(N2C(=O)CC(N3CCC(C(=O)N4CCCCC4)CC3)C2=O)c1 (stereo not drawn)	–	–	–	–	–	–
Cc1c(NC(=O)C(=O)/C=C(\O)c2ccc(Cl)cc2)c(=O)n(-c2ccccc2)n1C	–	294	–	–	–	–
COc1cc(C2Nc3cccc4cccc(c34)N2)ccc1OC(C)=O	64	–	–	–	–	–
CC(=O)Nc1ccc2cc3ccc(NC(C)=O)cc3nc2c1	–	–	56	–	8.4	–
C#CCOCCOCCOCCNc1nc(N2CCN(C(=O)[C@H](CCCCN)n3cc([C@@H](N)CO)nn3)CC2)nc(N2CCN(C(=O)[C@H](Cc3cc4ccccc4[nH]3)n3cc([C@@H](N)CO)nn3)CC2)n1	–	–	·	·	·	·
Cc1cc(OCC(=O)NC2CCN(Cc3ccccc3)CC2)c2c(C)cc(=O)oc2c1	–	–	–	–	9.3	–
Cc1c(O)ccc2c3c(c(=O)oc12)CCCC3	–	–	–	–	10	–
SMILES	UBC9 SUMO inh	SUMO Mot1 rescue	DNA FID counter	NALP1 inh	VIM-2 inh	IMP-1 inhibitor
CCOc1ccc(C(=O)Nc2cc(-c3nc4ccccc4[nH]3)ccc2Cl)cc1[N+](=O)[O-]	–	–	–	56	–	–
Cc1c(OC(C)C(=O)N[C@H](C(=O)O)c2ccccc2)ccc2c3c(c(=O)oc12)CCCC3 (stereo partly drawn)	–	–	–	–	7.8	–
CCCNC(=O)c1cc(S(=O)(=O)N2CCCCC2)c[nH]1	–	–	–	–	–	–
CN(C)S(=O)(=O)c1cccc(NC(=S)N/N=C/c2ccc(O)c(O)c2O)c1	52	·	–	–	–	–
COc1ccc(C2C(C#N)=C(N)N(c3sc4c(c3C#N)CCCC4)C3=C2C(=O)CC(C)(C)C3)cc1 (stereo not drawn)	–	–	–	–	–	4.7
NC(=O)c1c(NC(=O)CN2C(=O)NC(Cc3ccccc3)C2=O)sc2c1CCC2 (stereo not drawn)	–	–	–	42	–	–
CC(=O)c1ccc(NC(=O)C2CCCN(S(=O)(=O)c3c(C)[nH]c(=O)[nH]c3=O)C2)cc1 (stereo not drawn)	–	–	–	–	–	–
CCc1ccc(NC(=O)CN(CC(=O)Nc2ccc(CC)cc2)CC(C)O)cc1 (stereo not drawn)	–	–	–	–	–	18
CCOc1cc2c(C#N)c(N3CCNCC3)nc(N)c2c(N)n1	87	–	–	–	8.7	–
O=C(COc1ccc2c3c(c(=O)oc2c1)CCC3)NCCCN1CCCC1=O	–	–	–	–	11	–
CCOC(=O)CC(=O)CSc1nc(-c2cccnc2)ccc1C#N	–	–	–	–	–	5.3
O=C(c1cn(-c2ccccc2)nc1-c1cccs1)N1CCN(c2ccc(F)cc2)CC1	–	–	–	–	–	–
S=C1NC2=C(CCC/C2=C\c2ccc(Cl)cc2)C(c2ccc(Cl)cc2)N1 (stereo not drawn)	–	–	–	40	–	–
CC1(C)CC(=O)c2sc(NS(=O)(=O)c3ccc(F)cc3)nc2C1	–	–	–	–	–	–
COc1ccc(N2CCN(C(=O)COC(=O)CCOc3ccc(C(C)(C)C)cc3)CC2)cc1	·	–	·	·	·	·
COc1cccc(C(=O)Nc2nc(-c3ccc(S(=O)(=O)N4CCOCC4)cc3)cs2)c1	–	255	–	–	–	–
Cc1nc(N)sc1-c1csc(Nc2ncccn2)n1	–	·	–	–	–	27
COc1ccccc1C1NC(=O)NC(C)=C1C(=O)Nc1cccc(C)c1C (stereo not drawn)	–	–	–	–	–	5.0
Cc1ccc(SCCNC(=O)c2ccccc2)cc1	–	–	–	–	–	–
CCN(CC)C(=O)Cn1cc(S(=O)(=O)CC(=O)Nc2ccccc2C)c2ccccc21	–	–	–	–	–	–
CC(C)C(CCNCc1ccccn1)c1ccc(Cl)cc1 (stereo not drawn)	–	–	–	–	–	–
CCc1sc(C(=O)Nc2cccnc2)cc1Br	–	–	–	–	–	–
O=C1c2cccc(OCc3ccc(F)cc3)c2CCN1Cc1ccccc1	–	–	–	–	–	6.1
Cc1c(Cc2ccccc2)c(=O)oc2c(C)c(OC(C)C(=O)N[C@@H](Cc3ccccc3)C(=O)O)ccc12 (stereo partly drawn)	–	–	–	–	–	–
N#Cc1c2n(c3c(N)ncnc13)CCCCC2	–	–	–	–	–	–
COC(CNC(=O)c1cccc2c1C(=O)N(Cc1cccnc1)C2)OC	–	–	–	41	–	–
CCn1ncc(NC(=S)NCCc2ccc(OC)c(OC)c2)c1C(N)=O	–	–	–	–	–	–
